Counter-ions that a name gives are not always drawn.
T1: granuphilin C2A domain (Homo sapiens, UniProt Q96C24)
T1 sequence (Q96C24 352-488): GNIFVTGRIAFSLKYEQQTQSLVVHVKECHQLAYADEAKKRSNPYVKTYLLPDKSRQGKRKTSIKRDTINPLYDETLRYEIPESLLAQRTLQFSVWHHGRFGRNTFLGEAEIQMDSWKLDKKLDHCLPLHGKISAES


Experiments:
granuphilin C2B domain [1] = biological target: T2, granuphilin C2B domain (Homo sapiens, UniProt Q96C24); assay: Qualitative reversal of protein-to-membrane FRET by IP6; type: binding; conditions: 8 mM IP6, all lipid compositions tested
Summary of the method: (§1)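 Emission spectra recorded at 25 °C (excitation 284 nm) of vesicles bearing dansyl-PE acceptor (125 μM total accessible lipid) in KCl/NaCl/MgCl2/HEPES pH 7.4 buffer with 100 μM EDTA or 1 mM CaCl2. […] Each addition followed by 40 s stirred equilibration. Dansyl emission near 510 nm read; spectra dilution-corrected.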

granuphilin C2A domain [2] = biological target: T1, granuphilin C2A domain; assay: FRET competition binding assay: IP6 titrated into vesicle-bound C2A; conditions: 125 μM accessible lipid, 1 μM C2A
granuphilin C2A domain [3] = biological target: T1, granuphilin C2A domain; assay: Qualitative reversal of protein-to-membrane FRET by IP6; type: binding; conditions: 8 mM IP6, all lipid compositions tested
Summary of the method: as §1

granuphilin C2B domain [4] = biological target: T2, granuphilin C2B domain; assay: FRET competition binding assay: IP6 titrated into vesicle-bound C2B
Summary of the method: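 Human C2B domain (Glu487–Leu671, E. coli-expressed, freed from GST by thrombin) at 1 μM, premixed with liposomes (125 μM total accessible lipid) in 140 mM KCl, […], 0.5 mM MgCl2, 25 mM HEPES pH 7.4 with 100 μM EDTA, 25 °C. IP6 titrated; acceptor emission at 520 nm (excitation 284 nm, 10-s average), dilution-corrected, lipid-only blank subtracted.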

granuphilin C2A domain [5] = biological target: T1, granuphilin C2A domain; assay: Membrane dissociation kinetics on rapid addition of high IP6; type: binding; conditions: 8 mM IP6 rapidly added; biexponential
granuphilin C2A domain [6] = biological target: T1, granuphilin C2A domain; assay: Intrinsic Trp fluorescence titration of IP6 or IP3 into free C2A domain; type: binding
[7] = Stopped-flow FRET association and dissociation kinetics; type: binding; conditions: 0.3 μM protein, 75 μM total accessible lipid
Summary of the method: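 Stopped-flow measurements at 25 °C in assay buffer with 100 μM EDTA; excitation 284 nm, dansyl emission through a 475-nm longpass filter, first 1 ms discarded. For association, 0.3 μM domain was mixed with liposomes (75 μM total accessible lipid, after mixing), and a single-exponential fit gave kobs. For dissociation, pre-bound complexes were mixed with equal volume of 4-fold excess unlabeled vesicles, and an exponential decay fit gave koff. kon was derived from kobs and koff; ≥3 replicates.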

[8] = Qualitative protein-to-membrane FRET; type: binding; conditions: 1 μM domain, 125 μM total accessible lipid
Summary of the method: as §1

[9] = Qualitative protein-to-membrane FRET; type: binding; conditions: 1 μM domain, 125 μM total accessible lipid; remark: listed apart in the source
Summary of the method: as §1

[10] = Qualitative protein-to-membrane FRET; type: binding; conditions: 1 μM domain, 125 μM total accessible lipid; remark: listed apart in the source
Summary of the method: as §1

[11] = Stopped-flow FRET association and dissociation kinetics; type: binding; conditions: 0.3 μM protein, 75 μM total accessible lipid; remark: listed apart in the source
Summary of the method: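 Association run by stopped-flow at 25 °C in assay buffer with 100 μM EDTA: 0.3 μM domain rapidly mixed with liposomes (75 μM total accessible lipid, after mixing). Excitation 284 nm, dansyl emission through a 475-nm longpass filter, data within 1 ms dead time discarded. Single-exponential fit gives kobs; traces averaged over 9–12 mixing events, ≥3 replicates.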

[12] = Qualitative protein-to-membrane FRET; type: binding; conditions: PS and PI replaced with PG; 1 μM domain
Summary of the method: as §1

Molecule	reversal of protein-to-membrane FRET (dansyl emission at 512 nm) (granuphilin C2B domain [1])	IC50 (granuphilin C2A domain [2]; PC/PG/dPE vesicles) [µM]	IC50 (granuphilin C2A domain [2]; PC/PI/dPE vesicles) [µM]	IC50 (granuphilin C2A domain [2]; PC/PS/dPE vesicles) [µM]	IC50 (granuphilin C2A domain [2]; PM(+)PIP2 vesicles, 100 μM EDTA) [µM]	IC50 (granuphilin C2A domain [2]; PM(+)PIP3 vesicles) [µM]	IC50 (granuphilin C2A domain [2]; PM(−)PIPx vesicles) [µM]	reversal of protein-to-membrane FRET (dansyl emission at 512 nm) (granuphilin C2A domain [3])	IC50 (granuphilin C2B domain [4]) [µM]	Ki (granuphilin C2B domain [4]) [µM]	fold faster dissociation kinetics than by approach to equilibrium method (granuphilin C2A domain [5])	Ki (granuphilin C2A domain [6]) [µM]	fold less tight binding of IP3 than IP6 to C2A (granuphilin C2A domain [6])	kobs for association [7] [s⁻¹]	protein-to-membrane FRET (dPE emission) on protein addition [8]	protein-to-membrane FRET (dPE emission) on protein addition [9]	protein-to-membrane FRET (dPE emission) on protein addition [10]	kobs for association [11] [s⁻¹]	protein-to-membrane FRET (dPE emission) on protein addition [12]
O=P(O)(O)O[C@H]1[C@H](OP(=O)(O)O)[C@@H](OP(=O)(O)O)[C@H](OP(=O)(O)O)[C@@H](OP(=O)(O)O)[C@H]1OP(=O)(O)O [IP6, D-myo-inositol 1,2,3,4,5,6,-hexakisphosphate dodecasodium salt]	completely reversed	11 ± 1	5 ± 1	10 ± 1	1600 ± 200	1100 ± 100	37 ± 6	completely reversed	21 ± 3	1.9 ± 0.5	~ 100 fold	1.8 ± 0.1							
O=P(O)(O)O[C@@H]1[C@H](O)[C@H](O)[C@@H](OP(=O)(O)O)[C@H](OP(=O)(O)O)[C@H]1O [IP3, D-myo-inositol-1,4,5-triphosphate tripotassium salt]												80 ± 30	~ 40 fold						
C2A: human granuphilin C2A domain (Gly352 – Ser488) with C-terminal His6 tag, expressed in E. coli (protein, UniProt Q96C24 352-488, looked up, fragment, C2A domain C-terminal His6 tag) GNIFVTGRIAFSLKYEQQTQSLVVHVKECHQLAYADEAKKRSNPYVKTYLLPDKSRQGKRKTSIKRDTINPLYDETLRYEIPESLLAQRTLQFSVWHHGRFGRNTFLGEAEIQMDSWKLDKKLDHCLPLHGKISAES														150 ± 20	increase in dPE emission	increase in dPE emission	FRET was observed	190 ± 30	Binding was restored
